Laboratory results from ChEMBL document CHEMBL4004807 (J Med Chem, 2017).
Activity calls are given as the source filed them. The rule behind the calls is not given here.

Assays:
Prostacyclin receptor [1] = biological target: T1, Prostacyclin receptor (Homo sapiens, UniProt P43119); assay: Ratio of IC50 for IP receptor in human primary platelets to EC50 for recombinant human IP receptor expressed in CHO-K1 cells; assay type: cell-based
[2] = Volume of distribution at steady state in Sprague-Dawley rat at 2 mg/kg, iv or 10 mg/kg, po; assay type: ADME, organism-based; settings: in vivo
[3] = Selectivity ratio of EC50 for recombinant rat IP receptor expressed in CHO-K1 cells to EC50 for recombinant human IP receptor expressed in CHO-K1 cells; assay type: cell-based
[4] = Total clearance in Sprague-Dawley rat plasma at 2 mg/kg, iv or 10 mg/kg, po; assay type: ADME, organism-based
Rattus norvegicus [5] = assay: AUC (0 to infinity) in Sprague-Dawley rat at 10 mg/kg, po; assay type: ADME, organism-based; parameters: dose 10 mg/kg, route oral, time infinity; settings: in vivo
Outline: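 Sprague-Dawley rats, single oral dose of 10.0 mg/kg; AUC0-inf from plasma concentrations.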

Prostacyclin receptor [6] = biological target: T1, Prostacyclin receptor; assay: Agonist activity at IP receptor in PAH patient-derived primary pulmonary arterial smooth muscle cells assessed as induction of cAMP levels after 1 hr by HTRF method; assay type: functional
Prostacyclin receptor [7] = biological target: Prostacyclin receptor (Rattus norvegicus, UniProt P43253); assay: Agonist activity at recombinant rat IP receptor expressed in CHO-K1 cells assessed as increase in intracellular cAMP level after 1 hr incubation by HTRF method; assay type: functional, cell-based
Outline: (§1)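 CHO-K1 clonal lines stably expressing IP at minimal levels; cells in PBS with 1 mM IBMX and 0.2% BSA, 200 000 cells/mL. 10-point, 5-fold DMSO serial dilution, top 10 μM; 1 h at room temperature, then HTRF cAMP-D2 and cryptate reagents in lysis buffer, 1 h, time-resolved fluorescence.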

[8] = biological target: T2, Prostaglandin D2 receptor (Homo sapiens, UniProt Q13258); assay: Agonist activity at recombinant human DP1 receptor expressed in CHO-K1 cells assessed as increase in intracellular cAMP level after 1 hr incubation by HTRF method; assay type: functional, cell-based
T2 sequence (Q13258 whole entry): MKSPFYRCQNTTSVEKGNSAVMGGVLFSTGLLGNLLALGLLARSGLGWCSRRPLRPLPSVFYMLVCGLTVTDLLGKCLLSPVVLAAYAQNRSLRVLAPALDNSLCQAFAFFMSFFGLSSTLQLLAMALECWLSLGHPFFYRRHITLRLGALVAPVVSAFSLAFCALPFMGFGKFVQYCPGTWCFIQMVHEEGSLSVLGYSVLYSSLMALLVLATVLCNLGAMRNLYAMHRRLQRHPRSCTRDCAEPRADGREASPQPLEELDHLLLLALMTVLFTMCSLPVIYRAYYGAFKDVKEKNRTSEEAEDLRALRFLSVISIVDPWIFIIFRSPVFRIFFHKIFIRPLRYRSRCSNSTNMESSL
Outline: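 CHO-K1 clonal line stably expressing DP1 at minimal level; HTRF cAMP assay, 1 h incubation at room temperature, time-resolved fluorescence read-out.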

Prostacyclin receptor [9] = biological target: T1, Prostacyclin receptor; assay: Agonist activity at recombinant human IP receptor expressed in CHO-K1 cells assessed as increase in intracellular cAMP level after 1 hr incubation by HTRF method; assay type: functional, cell-based; outline: as §1
[10] = Volume of distribution at steady state in cynomolgus monkey at 0.1 mg/kg, iv; assay type: ADME, organism-based, Macaca fascicularis; settings: in vivo
[11] = biological target: T3, Prostaglandin E2 receptor EP3 subtype (Homo sapiens, UniProt P43115); assay: Agonist activity at recombinant human EP3v6 receptor expressed in melanophores assessed as induction of pigment redistribution up to 10 uM after 90 mins; settings: 1.5 h
T3 sequence (P43115 whole entry): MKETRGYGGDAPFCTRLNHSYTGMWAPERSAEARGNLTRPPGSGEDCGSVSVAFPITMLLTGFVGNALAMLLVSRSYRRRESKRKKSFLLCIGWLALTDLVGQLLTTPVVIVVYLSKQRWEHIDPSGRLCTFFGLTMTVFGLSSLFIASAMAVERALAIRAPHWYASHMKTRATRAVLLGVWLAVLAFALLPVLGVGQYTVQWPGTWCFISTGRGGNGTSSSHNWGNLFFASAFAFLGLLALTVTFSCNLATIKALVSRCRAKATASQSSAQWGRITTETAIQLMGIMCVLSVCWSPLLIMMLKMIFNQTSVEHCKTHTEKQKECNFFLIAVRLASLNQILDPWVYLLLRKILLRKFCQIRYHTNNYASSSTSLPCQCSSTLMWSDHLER
Outline: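 Melanophores electroporated with 20 μg human EP3v6 plasmid per 400 μL cells, grown 48 h at 27 °C. Assay buffer 0.7× PBS pH 7.3 with 20 nM melatonin to aggregate pigment, 90 min at room temperature, 650 nm baseline; compounds added (10-point, 5-fold dilutions, top 10 μM final), 90 min room temperature, absorbance reread.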

[12] = Total clearance in Beagle dog at 0.2 mg/kg, iv; assay type: ADME, organism-based, Canis lupus familiaris; settings: in vivo
[13] = biological target: Prostaglandin E2 receptor EP4 subtype (Homo sapiens) (UniProt P35408); assay: Agonist activity at recombinant human EP4 receptor expressed in CHO-K1 cells assessed as increase in intracellular cAMP level up to 10 uM after 1 hr incubation by HTRF method; assay type: functional, cell-based
Plasma [14] = assay: Drug metabolism in bile-duct cannulated rat plasma assessed as 2-(((1r,4r)-4-(((4-chlorophenyl)(4-hydroxyphenyl)carbamoyloxy)methyl)cyclohexyl)methoxy)acetic acid formation; assay type: ADME, cell-free
[15] = Drug metabolism in bile-duct cannulated rat bile assessed as 2-(2-(((1r,4r)-4-(((4-chlorophenyl)(phenyl)carbamoyloxy)methyl)cyclohexyl)methoxy)acetoxy)ethanesulfonic acid formation; assay type: ADME
[16] = Total clearance in cynomolgus monkey at 0.1 mg/kg, iv; assay type: ADME, organism-based, Macaca fascicularis; settings: in vivo
Rattus norvegicus [17] = assay: Unbound Cmax in Sprague-Dawley rat at 10 mg/kg, po administered via gavage as single dose; assay type: ADME, organism-based; settings: in vivo
Rattus norvegicus [18] = assay: Cardioprotective effect in Sprague-Dawley rat monocrotaline model of pulmonary arterial hypertension assessed as reduction of MCT-induced increase of pulmonary arterial pressue at 30 mg/kg administered via oral gavage twice daily for 21 consecutive days starting 24 hrs after monocrotaline challenge; assay type: functional, organism-based
Outline: (§2)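 Male rats given 60 mg/kg monocrotaline sc on day 1 (sham: saline) under 30 mg/kg ip pentobarbital; from next day for 20 days dosed by oral gavage twice daily at 10 or 30 mg/kg in 20% HPBCD in saline (vehicle control). Day 21: RV/(LV+S) weights; mPAP via catheter under 60 mg/kg pentobarbital (30 mg/kg group, n = 5); H&E lung sections, 5 animals/group.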

Plasma [19] = assay: Drug metabolism in bile-duct cannulated rat plasma assessed as 2-(2-(((1r,4r)-4-(((4-chlorophenyl)(4-hydroxyphenyl)carbamoyloxy)methyl)cyclohexyl)methoxy)acetoxy)ethanesulfonic acid formation; assay type: ADME, cell-free
Rattus norvegicus [20] = assay: Inhibition of right ventricle hypertrophic response in Sprague-Dawley rat monocrotaline model of pulmonary arterial hypertension assessed as reduction of MCT-induced increase in ratio of right ventricular weight to left ventricle plus septum weight administered via oral gavage twice daily for 21 consecutive days starting 24 hrs after monocrotaline challenge; assay type: functional; outline: as §2
Plasma [21] = assay: Drug uptake in bile-duct cannulated rat plasma; assay type: ADME, cell-free
[22] = Drug uptake in bile-duct cannulated rat bile; assay type: ADME; settings: in vivo
Rattus norvegicus [23] = assay: Inhibition of hypertrophic response in Sprague-Dawley rat monocrotaline model of pulmonary arterial hypertension assessed as reduction of MCT-induced increase in pulmonary vessel wall thickness at 30 mg/kg administered via oral gavage twice daily for 21 consecutive days starting 24 hrs after monocrotaline challenge by morphometric analysis; assay type: functional, organism-based; outline: as §2
[24] = Drug uptake in bile-duct cannulated rat urine; assay type: ADME; settings: in vivo
[25] = biological target: Prostaglandin E2 receptor EP2 subtype (Homo sapiens) (UniProt P43116); assay: Agonist activity at recombinant human EP2 receptor expressed in CHO-K1 cells assessed as increase in intracellular cAMP level up to 10 uM after 1 hr incubation by HTRF method; assay type: functional, cell-based
[26] = Volume of distribution at steady state in Beagle dog at 0.2 mg/kg, iv; assay type: ADME, organism-based, Canis lupus familiaris; settings: in vivo

T1 sequence (P43119 whole entry): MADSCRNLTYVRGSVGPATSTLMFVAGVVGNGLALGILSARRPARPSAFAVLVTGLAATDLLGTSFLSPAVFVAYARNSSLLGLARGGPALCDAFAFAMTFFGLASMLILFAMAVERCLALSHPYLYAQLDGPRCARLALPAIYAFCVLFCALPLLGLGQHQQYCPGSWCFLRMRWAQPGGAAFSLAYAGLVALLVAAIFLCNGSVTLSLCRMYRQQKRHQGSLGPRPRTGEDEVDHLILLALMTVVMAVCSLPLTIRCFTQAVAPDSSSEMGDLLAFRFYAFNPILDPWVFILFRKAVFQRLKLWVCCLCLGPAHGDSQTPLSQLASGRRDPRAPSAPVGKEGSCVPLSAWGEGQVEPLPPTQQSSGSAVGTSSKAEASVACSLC
Sequence of Prostacyclin receptor (Rattus norvegicus, UniProt P43253) (P43253 whole entry): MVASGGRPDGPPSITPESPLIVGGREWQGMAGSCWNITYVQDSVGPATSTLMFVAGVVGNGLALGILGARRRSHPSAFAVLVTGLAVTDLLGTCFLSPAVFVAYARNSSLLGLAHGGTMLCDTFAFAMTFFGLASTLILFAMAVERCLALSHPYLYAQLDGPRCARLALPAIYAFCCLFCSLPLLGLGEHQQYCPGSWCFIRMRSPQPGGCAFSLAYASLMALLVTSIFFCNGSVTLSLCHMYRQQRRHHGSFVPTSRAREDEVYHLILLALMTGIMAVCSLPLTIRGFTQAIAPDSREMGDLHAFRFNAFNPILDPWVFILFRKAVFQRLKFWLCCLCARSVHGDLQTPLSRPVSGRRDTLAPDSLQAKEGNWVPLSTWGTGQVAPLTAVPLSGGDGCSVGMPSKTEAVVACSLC
Sequence of Prostaglandin E2 receptor EP4 subtype (Homo sapiens) (P35408 whole entry): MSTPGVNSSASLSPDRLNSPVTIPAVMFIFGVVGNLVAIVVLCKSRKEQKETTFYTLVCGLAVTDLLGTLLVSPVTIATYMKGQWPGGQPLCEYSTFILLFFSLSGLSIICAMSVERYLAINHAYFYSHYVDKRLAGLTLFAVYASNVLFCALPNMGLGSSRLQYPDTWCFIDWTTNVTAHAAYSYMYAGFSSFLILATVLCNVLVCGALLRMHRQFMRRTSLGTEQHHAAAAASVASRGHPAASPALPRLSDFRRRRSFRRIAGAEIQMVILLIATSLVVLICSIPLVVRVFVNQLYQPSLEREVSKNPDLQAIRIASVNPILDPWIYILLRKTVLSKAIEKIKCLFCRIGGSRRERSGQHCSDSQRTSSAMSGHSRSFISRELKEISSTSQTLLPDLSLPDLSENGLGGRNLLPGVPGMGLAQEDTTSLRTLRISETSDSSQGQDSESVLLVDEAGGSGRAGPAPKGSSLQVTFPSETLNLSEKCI
Sequence of Prostaglandin E2 receptor EP2 subtype (Homo sapiens) (P43116 whole entry): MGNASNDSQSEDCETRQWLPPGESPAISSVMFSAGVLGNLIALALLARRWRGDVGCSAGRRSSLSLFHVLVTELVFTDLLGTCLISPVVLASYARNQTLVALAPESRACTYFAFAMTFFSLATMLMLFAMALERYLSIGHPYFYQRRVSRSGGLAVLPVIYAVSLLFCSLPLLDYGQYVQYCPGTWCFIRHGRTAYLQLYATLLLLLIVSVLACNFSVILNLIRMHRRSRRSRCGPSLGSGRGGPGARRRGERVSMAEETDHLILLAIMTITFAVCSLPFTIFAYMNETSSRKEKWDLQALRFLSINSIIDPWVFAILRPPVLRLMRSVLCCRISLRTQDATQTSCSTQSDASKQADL

Compound	Ratio IC50/EC50 (Prostacyclin receptor [1])	Ratio EC50 [3]	clearance [4] [mL/min/kg]	AUC (Rattus norvegicus [5]) [ng·h/mL]	also measured
COc1ccc(N(C(=O)OC[C@H]2CC[C@H](COCC(=O)O)CC2)c2ccccc2)cc1	2 to 10	10 to 30	56.7	3400	Vd [2]: 0.71 L/kg
O=C(O)COC[C@H]1CC[C@H](COC(=O)N(c2ccccc2)c2ccc(F)c(F)c2)CC1	2 to 10	10 to 30	10	4500	Vd [2]: 1.1 L/kg
CC(C)N(CCCCOCC(=O)O)c1cnc(-c2ccccc2)c(-c2ccccc2)n1	–	–	–	–	Activity (Prostacyclin receptor [6]): Active
CC(C)N(CCCCOCC(=O)NS(C)(=O)=O)c1cnc(-c2ccccc2)c(-c2ccccc2)n1 [SELEXIPAG]	2 to 10	10 to 30	–	–	EC50 (Prostacyclin receptor [7]): 0.2 µM; EC50 [8]: 0.1 µM; EC50 (Prostacyclin receptor [9]): 0.006 µM
O=C(O)COC[C@H]1CC[C@H](COC(=O)N(c2ccc(F)cc2)c2cccc(F)c2)CC1	2 to 10	10 to 30	–	–	–
O=C(O)COC[C@H]1CC[C@H](COC(=O)N(c2ccccc2)c2ccc(F)c(Cl)c2)CC1	2 to 10	10 to 30	–	–	–
Cc1ccc(N(C(=O)OC[C@H]2CC[C@H](COCC(=O)O)CC2)c2ccccc2)cc1	2 to 10	10 to 30	–	–	–
O=C(O)COC[C@H]1CC[C@@H](COC(=O)N(c2ccccc2)c2ccccc2)CC1	2 to 10	10 to 30	–	–	–
O=C(O)COC[C@H]1CC[C@H](COC(=O)N(c2ccccc2)c2ccc(Cl)cc2)CC1	–	–	7.12	14600	Vd [10]: 10.1 L/kg; Activity [11]: Active; clearance [12]: 3.37 mL/min/kg; Activity [13]: inactive; Drug metabolism (Plasma [14]): Metabolite_Detected; Drug metabolism [15]: Metabolite_Detected; clearance [16]: 14.7 mL/min/kg; fCmax (Rattus norvegicus [17]): 100 nM; Activity (Rattus norvegicus [18]): Active; Drug metabolism (Plasma [19]): Metabolite_Detected; inhibition (Rattus norvegicus [20]): Dose-dependent effect; Drug uptake (Plasma [21]): Active; Drug uptake [22]: Active; inhibition (Rattus norvegicus [23]): Active; Drug uptake [24]: Active; Activity [25]: inactive; Vd [26]: 0.308 L/kg
O=C(O)COC[C@H]1CC[C@H](COC(=O)N(c2ccccc2)c2ccc(F)cc2)CC1	2 to 10	10 to 30	30	7900	Vd [2]: 6.2 L/kg
CC#CCC(C)[C@H](O)/C=C/[C@@H]1[C@H]2C/C(=C/CCCC(=O)O)C[C@H]2C[C@H]1O (stereo partly specified) [ILOPROST]	–	–	–	–	Activity [11]: Active
O=C(O)COC[C@H]1CC[C@H](COC(=O)N(c2cccc(F)c2)c2ccc(Cl)c(F)c2)CC1	2 to 10	10 to 30	–	–	–
